Results from ChEMBL document CHEMBL1138778, “Effects of altering the electronics of 2-methoxyestradiol on cell proliferation, on cytotoxicity in human cancer cell cultures, and on tubulin polymerization” (J Med Chem, 2004).

Assays:
[1] = test system: HUVEC; assay: Inhibitory concentration against growth of HUVEC […] cell line; assay type: functional, cell-based; conditions: Homo sapiens
In short: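 HUVEC, used up to five passages in EGM with bovine brain extract and antibiotic-antimycotic, seeded at 3000 cells/well and attached overnight. Cells were exposed to compound for 48 h. Proliferation was read by BrdU-incorporation colorimetric ELISA or by cell counting, in triplicate, with experiments repeated at least twice.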

[2] = test system: MDA-MB-231; assay: Inhibitory concentration against growth of MDA-MB-231 cancer cell line; assay type: functional, cell-based; conditions: Homo sapiens
In short: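 MDA-MB-231 cells in DMEM/F12 (1:1) with 10% FBS, seeded at 1000 cells/well and attached overnight. Cells were exposed to compound for 48 h. Proliferation was read by BrdU-incorporation colorimetric ELISA or by cell counting, in triplicate, with experiments repeated at least twice.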

[3] = Growth inhibitory concentration against human cancer cell line; assay type: functional; conditions: Cancer cell lines
In short: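 NCI human cancer cell line antiproliferative screen, tested over 10^-4 to 10^-8 M. GI50 is the concentration giving 50% growth inhibition of each cell line. The mean graph midpoint is the average GI50 across all lines tested, with values outside the range set to 10^-8 or 10^-4 M.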

[4] = test system: HOP-62; assay: Growth inhibitory concentration against human lung cancer HOP-62 cell line; assay type: functional
In short: (§1)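 Screen over 10^-4 to 10^-8 M in a human cancer cell line panel. GI50 is the concentration giving 50% growth inhibition of the individual cell line.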

[5] = test system: SN12C; assay: Growth inhibitory concentration against human renal SN12C cancer cell line; assay type: functional
In short: (§2)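 Human cancer cell line antiproliferative screen, compounds tested over 10^-4 to 10^-8 M. GI50 is the concentration giving 50% growth inhibition of the individual cell line. GI50 values outside the tested range were set to the range limits (10^-8 or 10^-4 M) when averaging across all lines tested to give the mean graph midpoint.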

[6] = test system: HCT-116; assay: Growth inhibitory concentration against human colon cancer HCT116 cell line; assay type: functional; in short: as §1
[7] = test system: SF-539; assay: Growth inhibitory concentration against human CNS SF-539 cancer cell line; assay type: functional; in short: as §2
[8] = target: Tubulin beta chain (Bos taurus, UniProt Q6B856); assay: Inhibitory concentration against bovine brain tubulin polymerization; assay type: functional
In short: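 Bovine brain tubulin, 1.2 mg/mL (12 μM), was preincubated with a range of compound concentrations and then chilled on ice. GTP was added and assembly followed by turbidity at 350 nm for 20 min at 26 °C. IC50 is the concentration halving assembly at 20 min, from at least two independent assays.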

[9] = test system: OVCAR-3; assay: Growth inhibitory concentration against human ovarian OVCAR-3 cancer cell line; assay type: functional; in short: as §2
[10] = test system: DU-145; assay: Growth inhibitory concentration against human prostate DU-145 cancer cell line; assay type: functional
In short: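 Human cancer cell line screen across 10^-4 to 10^-8 M compound. GI50 is the concentration giving 50% growth inhibition of the individual cell line. GI50 values below or above the tested range were taken as 10^-8 M or 10^-4 M.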

[11] = test system: UACC-62; assay: Growth inhibitory concentration against human melanoma UACC-62 cancer cell line; assay type: functional; in short: as §2
[12] = test system: MDA-MB-435; assay: Growth inhibitory concentration against human breast MDA-MB-435 cancer cell line; assay type: functional; in short: as §2

Tubulin beta chain, sequence (Q6B856 whole entry): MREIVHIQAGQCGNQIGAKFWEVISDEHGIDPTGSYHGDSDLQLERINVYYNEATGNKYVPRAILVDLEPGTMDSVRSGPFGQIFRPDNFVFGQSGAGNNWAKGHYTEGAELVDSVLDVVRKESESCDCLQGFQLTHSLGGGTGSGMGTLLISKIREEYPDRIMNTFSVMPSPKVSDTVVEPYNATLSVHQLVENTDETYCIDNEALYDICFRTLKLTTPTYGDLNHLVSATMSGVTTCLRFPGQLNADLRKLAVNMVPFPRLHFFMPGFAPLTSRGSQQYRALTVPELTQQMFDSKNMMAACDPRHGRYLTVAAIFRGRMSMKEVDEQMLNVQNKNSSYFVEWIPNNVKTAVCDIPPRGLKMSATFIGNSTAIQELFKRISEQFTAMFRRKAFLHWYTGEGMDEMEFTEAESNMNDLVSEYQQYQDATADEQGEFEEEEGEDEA

| SMILES | IC50 [1] | IC50 [2] | GI50 [3] | GI50 [4] | GI50 [5] | GI50 [6] | GI50 [7] | IC50 [8] | GI50 [9] | GI50 [10] | GI50 [11] | GI50 [12] |
| --- | --- | --- | --- | --- | --- | --- | --- | --- | --- | --- | --- | --- |
| C/C=C/c1cc2c(cc1O)CC[C@@H]1[C@@H]2CC[C@]2(C)[C@@H](O)CC[C@@H]12 | 590 nM | 650 nM | – | – | – | – | – | – | – | – | – | – |
| COc1cc2c(cc1O)CC[C@@H]1[C@@H]2CC[C@]2(C)[C@@H](O)CC[C@@H]12 [2-METHOXYESTRADIOL] | – | – | 1300 nM | 700 nM | 950 nM | 470 nM | 320 nM | 5300 nM | 210 nM | 1800 nM | 360 nM | 80 nM |
